Measured values: publication PMC10807744 (Journal of agricultural and food chemistry, 2023)

Experiments:
mAb-19F2 [1] = assay: ic-ELISA; format: binding, BALB/c mice; details: mAb-19F2, relative to buprofezin = 100%
mAb-19F2 [2] = assay: colloidal gold immunochromatographic assay; format: binding, BALB/c mice
Outline: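 Colloidal gold strips were striped with […]. Tea was soaked 30 min in 50 mL boiling water, adjusted to pH 6-7, and 100 µL applied. Spikes were 2.5, 5 and 10 mg/kg. LOD was read by eye as test-line disappearance, and LOQ as IC20.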

Compound | Cross-reactivity (mAb-19F2 [1]) [%] | further results
CCN(Cc1ccc(Cl)nc1)/C(=C/[N+](=O)[O-])NC [Nitenpyram] | <0.18 | 
O=C1C=C(N(Cc2ccc(Cl)nc2)CC(F)F)CO1 [Flupyradifurone] | <0.18 | 
CCCOC1CC(C)C([N+](=O)[O-])=C2N(Cc3ccc(Cl)nc3)CCN21 (centres unmarked) [Paichongding(IPP)] | <0.18 | 
O=C(NC(=O)c1c(F)cccc1F)Nc1cc(Cl)c(OC(F)(F)C(F)C(F)(F)F)cc1Cl (centres unmarked) [Lufenuron] | <0.18 | 
FC(F)(F)c1ccc(OCCCOc2c(Cl)cc(OCC=C(Cl)Cl)cc2Cl)nc1 [Pyrldalyl] | <0.18 | 
O=C(NC(=O)c1c(F)cccc1F)Nc1ccc(Cl)cc1 [Diflubenzuron] | <0.18 | 
N#CN=C1SCCN1Cc1ccc(Cl)nc1 [(E)-Thiacloprid] | <0.18 | 
CN/C(=N\[N+](=O)[O-])NCc1cnc(Cl)s1 [Clothianidin] | <0.18 | 
CC(COc1ccc(Oc2ccccc2)cc1)Oc1ccccn1 (centres unmarked) [Pyriproxyfen] | <0.18 | 
CCc1ccc(C(=O)NN(C(=O)c2cc(C)cc(C)c2)C(C)(C)C)cc1 [Tebufenozide] | <0.18 | 
O=C(NC(=O)c1ccccc1Cl)Nc1ccc(Cl)cc1 [Chlorbenzuron] | <0.18 | 
CN/C(=N/CC1CCOC1)N[N+](=O)[O-] (centres unmarked) [Dinotefuran] | <0.18 | 
CCOC(=O)NCCOc1ccc(Oc2ccccc2)cc1 [Fenoxycarb] | <0.18 | 
O=C(NC(=O)c1ccccc1Cl)Nc1ccc(OC(F)(F)F)cc1 [Triflumuron] | <0.18 | 
O=[N+]([O-])/N=C1\NCCN1Cc1cnc(Cl)s1 [Imidaclothiz] | <0.18 | 
Cc1cc(C)cc(C(=O)N(NC(=O)c2ccc3c(c2C)CCCO3)C(C)(C)C)c1 [Chromafenozide] | <0.18 | 
CC(C)(C)N(NC(=O)c1ccccc1)C(=O)c1ccccc1 [1,2-dibenzoyl-1-(t-butyl)hydrazine] | <0.18 | 
O=C(NC(=O)c1c(F)cccc1F)Nc1cc(Cl)c(Oc2ncc(C(F)(F)F)cc2Cl)c(Cl)c1 [Chlorfluazuron] | <0.18 | 
N#CCNC(=O)c1cnccc1C(F)(F)F [Flonicamid] | <0.18 | 
Nc1nc(N)nc(NC2CC2)n1 [Cyromazine] | <0.18 | 
CC(C)N1C(=O)N(c2ccccc2)CS/C1=N\C(C)(C)C [Buprofezin] | 100 | limit of quantitation (LOQ, IC20) (mAb-19F2 [2]; GICA, abstract): 16.8 ng/mL; IC50 of the test strip (mAb-19F2 [2]; T/C values, buprofezin standard in 0.01 M PBS): 231.20 ng/mL; detection limit (LOD) (mAb-19F2 [2]; complete disappearance of test line visible to the naked eye): 500 ng/mL
CC(c1ccc(C(F)(F)F)nc1)S(C)(=O)=NC#N (centres unmarked) [Sulfoxaflor] | <0.18 | 
C/C(=N\C#N)N(C)Cc1ccc(Cl)nc1 [Acetamiprid] | <0.18 | 
O=C(NC(=O)c1c(F)cccc1F)Nc1cc(Cl)c(OC(F)(F)C(F)F)c(Cl)c1 [Hexaflumuron] | <0.18 | 
CN1COCN(Cc2cnc(Cl)s2)/C1=N\[N+](=O)[O-] [Thiamethoxam] | <0.18 | 
CCCC/C=N/N(Cc1ccc(Cl)nc1)/C(N)=N/[N+](=O)[O-] [Guadipyr] | <0.18 | 
